dFosB activator = enhances mouse delta FosB homodimer DNA binding. P13346. purified delta FosB, TAMRA-CDK5 oligo fluorescence polarization; percent of positive-control signal above neutral wells. activation, % at 25 µM. hit rate 0.99% among 340,000;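 active = mean activation above about 17%, with every replicate also reaching it, limit read from the data, passing the limit was not always enough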
Target sequence (P13346 whole entry, looked up): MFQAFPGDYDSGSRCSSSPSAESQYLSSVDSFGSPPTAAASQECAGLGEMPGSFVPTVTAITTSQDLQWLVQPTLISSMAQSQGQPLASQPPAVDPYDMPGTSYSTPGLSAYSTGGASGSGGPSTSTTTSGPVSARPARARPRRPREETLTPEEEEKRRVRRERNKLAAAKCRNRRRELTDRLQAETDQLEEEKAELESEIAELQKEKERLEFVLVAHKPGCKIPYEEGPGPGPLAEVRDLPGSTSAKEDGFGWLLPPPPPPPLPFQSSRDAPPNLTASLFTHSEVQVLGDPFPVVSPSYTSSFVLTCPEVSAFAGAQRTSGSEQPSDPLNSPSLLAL
Cneo AK release = causes C. neoformans cell lysis | adenylate kinase release luminescence, 4 h; normalised: neutral wells 0, clomiphene wells 100 | hit rate 0.2% among 360,000 | lysis activity, % at 15 µM;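 active = mean lysis activity across replicates of at least 80%, whatever share of replicates individually reach that level; inactive = mean lysis activity below 80%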
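Assay system: C. neoformans cells. Amount: yeast cell density of 5 × 10^6 cells/mL. Technique: AK luminescence. Buffer or medium: YPD. Times: static 4 h at 37 °C with compound, 1 h detection. Dosing: single-point compound dose. Read-out: lysis from increased AK signal.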
INS-1E GSIS act = primary screen for activators of insulin secretion dependent on glucose, INS-1E cells, GLuc reporter luminescence; INS-1E GLuc reporter insulin secretion, 2-3 h; activation, % at 16.6 µM; hit rate 0.61% among 370,000;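 active = lowest replicate activation of at least 40%, so every replicate reaches that level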;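 note: 0% = median of neutral control wells and 100% = median of IBMX positive control wells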
CDK5 p35 inh = inhibitors of human CDK5/p35 kinase; AID 488839; inhibition, % at 10 µM; Q00535+Q15078; Recombinant CDK5/p35, ADP-Glo luminescence, 60 min; hit rate 0.01% among 330,000;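 active = highest replicate inhibition of at least 50% and at least 75% of replicates reaching 50%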;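 note: plate controls were DMSO neutral control for no effect and GW8510 at 10 µM for full effect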
Env fusion inh = HIV envelope-mediated fusion inhibition; HeLa-JRFL Env/CEM21 cell fusion, luciferase; inhibition, % at 12.3 µM; hit rate 1.1% among 360,000;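 active = mean replicate inhibition score of at least 50 and every replicate individually at or above 50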;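 note: 0% = plate neutral controls and 100% = maraviroc near 300 nM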
PAX8 inh HTS = lowers PAX8-driven luciferase in RMG-I cells; RMG-I TPO-luciferase reporter, SteadyGlo, 24 h; inhibition, % at 12.6 µM; hit rate 1.2% among 360,000; AID 652154;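 active = mean replicate inhibition at least 60% with every replicate also reaching 60%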;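 note: luciferase light reporting Pax8 driven TPO promoter activity; plate controls were median of neutral control wells for no effect and mitoxantrone controls for full effect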
Numbers without * were called inactive; · = not tested or not shown; [ ] = remark or other dose. Sampled rows, rich in hits. Any-hit rate of the full collection: about 2.9%.

SMILES	dFosB activator	Cneo AK release	INS-1E GSIS act	CDK5 p35 inh	Env fusion inh	PAX8 inh HTS
O=C(C[C@@H]1CC[C@H]2[C@@H](COC[C@H](O)CN2C(=O)c2cccnc2)O1)NCc1ccc(-c2ccccc2)cc1	·	1	3	·	·	5
CO[C@@H]1CN(C)C(=O)c2cc(NS(=O)(=O)c3ccc(Cl)cc3)ccc2OC[C@@H](C)N(C(=O)Cc2cccnc2)C[C@H]1C	·	-2	-11	·	·	-3
COc1ccc(S(=O)(=O)N[C@@H]2CC[C@@H](CC(=O)NCCc3ccncc3)O[C@@H]2CO)cc1	·	-3	12	·	58*[16.7 µM]	-17
O=C(Nc1ccc2nc(-c3ccc4nc[nH]c4c3)[nH]c2c1)c1cccs1	3	4	·	0	-27	68*
CC=Cc1ccc2n(c1=O)C[C@H]1[C@H](CO)[C@@H](C(=O)NCC3CC3)[C@@H]2N1CC1CCOCC1 (mixture of isomers)	·	-1	7	·	·	-8
c1ccc2c(N3CCCCC3)nc(N3CCCC3)nc2c1	-19	2	52*	-1	-9	0
CO/N=C/c1ccc(N2CCN(C(=O)c3ccc(Cl)cc3Cl)CC2)c([N+](=O)[O-])c1	5	0	·	1	78*	·
O=C1CCC(C(=O)OCC(=O)c2ccccc2)N1 (stereo not given)	-5	0	1	1	-2	-11
COc1ccc([N+](=O)[O-])c2c(=O)ccoc12	-3	·	41*	·	·	·
COc1cc(C=NNc2ccccc2)ccc1OC(=O)c1ccccc1	·	0	·	·	-42	-16
C=CCNc1ncnc2c1ncn2[C@H]1CN(Cc2cc(OC)c(OC)c(OC)c2)C[C@@H](CO)O1	·	-1	42*	·	21	-16
C[C@@H]1CN([C@H](C)CO)S(=O)(=O)c2ccc(C#CC(C)(C)O)cc2O[C@@H]1CN(C)C(=O)CC1CC1	·	-1	7	·	1[16.7 µM]	·
c1csc(-c2csc3ncnc(NCCCN4CCOCC4)c23)c1	-5	4	-28	-3	68*	·
C[C@H]1CN([C@@H](C)CO)C(=O)c2cc(-c3ccc(F)cc3)cnc2O[C@H]1CN(C)Cc1cccnc1	·	4	29	·	4[16.7 µM]	·
COCC(=O)N1[C@H](C#N)[C@H](c2ccccc2C2=CCCCC2)[C@H]1CO	·	·	3	·	·	·
COc1ccc(S(=O)(=O)N(C)C[C@@H]2OCCCC[C@@H](C)Oc3ccc(NS(C)(=O)=O)cc3C(=O)N([C@@H](C)CO)C[C@H]2C)cc1	·	0	-3	·	11[16.7 µM]	5
CCOC(=O)c1c(NC(=O)c2ccoc2C)sc(C(=O)N(C)C)c1C	-21	2	47*	-1	·	·
CC(C)NC(=O)Nc1ccc2c(c1)CC(=O)N([C@@H](C)CO)C[C@@H](C)[C@H](CN(C)C(=O)Nc1ccc3c(c1)OCO3)O2	·	85*	9	·	-6[16.7 µM]	-31
CCN(CC)S(=O)(=O)c1ccc(N2CCOCC2)c(NC(=O)c2nn(C(C)C)c(=O)c3ccccc23)c1	·	0	-1	·	21	10
C[C@@H]1CN([C@H](C)CO)C(=O)c2cc(-c3ccc(F)cc3)cnc2O[C@H]1CN(C)CC1CCCCC1	·	106*	16	·	16[16.7 µM]	-14
C[C@@H]1CCCCO[C@H](CN(C)S(C)(=O)=O)[C@H](C)CN([C@@H](C)CO)C(=O)c2cc(NC(=O)NC3CCCCC3)ccc2O1	·	2	7	·	10[16.7 µM]	6
COc1c(-c2ccc(O)c(O)c2)oc2cc(O)cc(O)c2c1=O	-18	4	70*	10	·	·
CCS(=O)(=O)N1CC(=O)N2[C@H](CO)[C@@H](c3ccc(-c4ccccc4F)cc3)[C@H]2C1	·	·	-2	·	·	81*
Cc1sc2ncnc(N3CCN(S(=O)(=O)c4ccc(Br)cc4)CC3)c2c1C	-6	-4	-12	1	78*	-5
c1cncc(Nc2c3ccccc3nc3ccccc23)c1	30*	1	1	-1	23	23

Source: PubChem (Broad Institute)
